The source of these data is ChEMBL document CHEMBL1129933, “Tyrosine kinase inhibitors. 6. Structure-activity relationships among N- and 3-substituted 2,2'-diselenobis(1H-indoles) for inhibition of protein tyrosine kinases and comparative in vitro and in vivo studies against selected sulfur congeners” (J Med Chem, 1997).

The subject of one assay is MCF7. As to the kind of experiment: In vivo activity against human MCF-7 xenograft, tumor growth delay (T-C) at 3.0 mg/kg ip dose at 4 hour intervals 3x a day for 5-11 days. To be noted: route intraperitoneal.
Assay [1] deals with Colon 26. Description: In vivo activity against murine colon 26, net cell kill at 0.75 mg/kg ip dose at 4 hour intervals 3x a day for 9 days. Type of assay: functional, Mus musculus. The conditions noted are these: route intraperitoneal. In short, it runs like this:
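Colon 26 was passaged in BALB/c mice; tested in CD2F1 mice (18-22 g, randomized) implanted on day 0 ip with counted cells or sc with fragments. Dosing was ip bolus, daily or q4h ×3 daily, by average cage weight. Vehicle was distilled H2O or 10% DMA in 50 mM lactic acid, pH 4.0. Net cell kill = log tumor-burden reduction between first and last treatments.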

The subject of assay [2] is A-431. As to the kind of experiment: In vivo activity against human A431 epidermoid xenograft, tumor growth delay (T-C) at 10 mg/kg administered subcutaneously for 9-15 days. To be noted: route subcutaneous.
The test system of a further assay is C6. As to the kind of experiment: In vivo activity against C6 glioma xenograft, weight change after 5 mg/kg ip dose for 9 days. The format is functional, organism-based. Further details: dose 5 mg/kg. A digest of the protocol: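 Nude mice (NCr nu/nu, 18-22 g) implanted sc in the right axilla with serially passaged C6 glioma fragments on day 0, randomized, and dosed ip by bolus on days 1-9 based on average cage weight. Vehicle was distilled H2O or 10% DMA in 50 mM lactic acid buffer, pH 4.0, depending on compound. Weight change was taken as the maximum treatment-related weight loss.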

The subject of assay [3] is B16. As to the kind of experiment: In vivo activity against murine B16 melanoma, net cell kill at 3.0 mg/kg ip dose for 9 days. Type of assay: functional, Mus musculus. To be noted: route intraperitoneal. A digest of the protocol: (§1)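 Tumors were passaged in C57BL/6 mice; B6C3F1 mice (18-22 g, randomized) were implanted on day 0 ip with counted tumor cells or sc with fragments. Dosing was ip bolus, daily or q4h ×3 daily, by average cage weight. Vehicle was distilled H2O or 10% DMA in 50 mM lactic acid buffer, pH 4.0. Net cell kill = log reduction in tumor burden between first and last treatments.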

The subject of a further assay is M5076. As to the kind of experiment: In vivo activity against murine M5076 sarcoma, net cell kill at 3.0 mg/kg ip dose at 4 hour intervals 3x per day for 9 days. Type of assay: functional, Mus musculus. To be noted: route intraperitoneal. A digest of the protocol: as §1
Assay [4] concerns A-431. As to the kind of experiment: In vivo activity against human A431 epidermoid xenograft, weight change after 9 mg/kg sc dose for 1-27 days. Further details: dose 9 mg/kg. The format is functional, organism-based. A digest of the protocol: (§2)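 Nude mice (NCr nu/nu, 18-22 g) bearing sc A431 fragments in the right axilla (day 0) received continuous sc infusion from an Alzet miniosmotic pump implanted under ketamine-xylazine. Pumps were removed or replaced under lidocaine-epinephrine for longer therapy, in 7-day and 27-day studies. Daily dose was the maximum deliverable without significant precipitation. Weight change was taken as the maximum treatment-related loss.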

Assay [5] concerns Colon 26. As to the kind of experiment: In vivo activity against murine colon 26, percent treated/control tumor mass at 1.5 mg/kg ip dose for 9 days. To be noted: route intraperitoneal. Type of assay: functional, Mus musculus. In short, it runs like this: (§3)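 Murine tumours were maintained by serial transplantation (~30 mg fragments every 2 weeks): B16 in C57BL/6 and colon 26 in BALB/c. They were tested in F1 hosts, B6C3F1 for B16 and CD2F1 for colon 26, weighing 18-22 g. Treatment was ip daily or q4h ×3 for 9 days. Weight change was the difference between mean group weights on the last and first treatment days, from life-span assays.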

The subject of assay [6] is A-431. Description: In vivo activity against human A431 epidermoid xenograft, tumor growth delay (T-C) at 9 mg/kg administered subcutaneously for 1-27 days. To be noted: route subcutaneous.
Assay [7] has as its system B16. As to the kind of experiment: In vivo activity against murine B16 melanoma, weight change after 3.0 mg/kg i.p. dose for 9 days. Type of assay: functional, Mus musculus. The conditions noted are these: route intraperitoneal. A digest of the protocol: as §3
The target in assay [8] is Fibroblast growth factor receptor (Mus musculus, UniProt P21803+Q03142+P16092+Q61851). As to the kind of experiment: Inhibition of fibroblast growth factor (bFGF)-mediated autophosphorylation of FGF-R in Swiss 3T3 mouse fibroblasts. Type of assay: functional. In short, it runs like this: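 Swiss 3T3 fibroblasts were treated 2 h with a range of compound concentrations, then stimulated for 5 min with growth factor (bFGF). Receptor tyrosine phosphorylation was read by extraction and western blotting.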

Assay [9] deals with A-431. Description: In vivo activity against human A431 epidermoid xenograft, weight change after 10 mg/kg sc dose for 9-15 days. The format is functional. The conditions noted are these: route subcutaneous. In short, it runs like this:
as §2

Take `NC(Cc1c(SSc2[nH]c3ccccc3c2CC(N)C(=O)NCc2ccccc2)[nH]c2ccccc12)C(=O)NCc1ccccc1` (configuration not stated): the values for the T-C in the assay with MCF7, with A-431 [2] and with A-431 [6] were 1 days, 1.9 days and 1 days, respectively. For the same molecule, the results for the Net cell kill in the assay with Colon 26 [1], with B16 [3] and in the assay on M5076 were -0.2 log10, -1.3 log10 and -0.8 log10, respectively. The Weight change result with C6 is listed as “Weight gain”; in the assay with A-431 [4] it was “Weight gain”; with B16 [7], 1.4 g; with A-431 [9], -1.2 g. This molecule also had a T/C with Colon 26 [5] of 115%. The molecule further gave an IC50 in assay [8] of 2300 nM.
